Compounds with a hit are over-represented: about 2.3% of the library has one in this group of screens.
TRPC4 agonist: activators of mouse TRPC4 channel, primary screen, Fluo4 calcium, HEK293 TRPC4beta/mu-opioid cells; B-score at 10 µM; 310,000 compounds, 0.49% hits; Fluo4 calcium fluorescence; active compounds read high; Short transient receptor potential channel 4 (Mus musculus), Q9QUQ5;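 active = B-score above 5 SD of library B-scores, and initial fluorescence ratio not above library mean plus 5 SD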;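 also: positive B-score marks a calcium rise read as TRPC4 activation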
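Assay system: HEK293 cells stably co-expressing mouse TRPC4beta and mu-opioid receptor / Timing: Fluo4 dye loading 45 min at room temperature, 110 s recording / Signal: Fluo4 calcium-sensitive dye fluorescence, kinetic, 1 Hz baseline / Read-out: integrated baseline-normalised fluorescence ratio, converted to per-well B score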
TRPC6 inh: mouse TRPC6 channel inhibitors, primary screen, cell-based, HEK293, membrane potential dye; Short transient receptor potential channel 6 (Mus musculus), Q61143; ACh-evoked depolarization; active compounds read low; B-score at 10 µM; 310,000 compounds, 1.1% hits;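 active = B-score under library mean minus 3 SD, initial fluorescence not abnormally high, positive integrated signal ratio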;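 also: B-score derived from integrated fluorescence ratio over the kinetic read; more negative B-score means stronger inhibition of depolarization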
FID counter: compounds displacing fluorescent DNA intercalator, primary screen, artefact control for HCV NS3 helicase inhibitor project, biochemical, FID fluorescence; inhibition, % at 7.9 µM; 290,000 compounds, 0.17% hits; DNA fluorescent intercalator displacement; AID 1845, 2009; in the data active = inhibition above about 37%;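 also: higher means more ethidium bromide displaced from hairpin DNA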
TRPC4 PAM: positive allosteric modulators of TRPC4, primary screen, cell-based, mouse TRPC4beta, HEK293 mu-opioid, Fluo-4 calcium; DAMGO EC20, Fluo-4 Ca2+ flux; active compounds read high; B-score at 10 µM; 310,000 compounds, 0.42% hits; AID 2227, 2009;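 active = B-score of calcium response area above 5 SD of library B-scores, with initial fluorescence ratio within 5 SD of library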
TRPC4 block: inhibitors of mouse TRPC4 channel, primary screen, Fluo4 calcium, HEK293 TRPC4beta/mu-opioid cells; DAMGO-evoked Fluo4 calcium flux; active compounds read low; B-score at 10 µM; 300,000 compounds, 0.39% hits;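 active = B-score over 3 SD under the library average, no early fluorescence shift, positive overall ratio signal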
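Assay system: HEK293 cells with stable TRPC4beta plus mu-opioid receptor expression; Probe or stimulus: DAMGO in two steps, submaximal then maximal; Dosing: single-point compound dosing; Measured by: Fluo4 calcium-dye fluorescence, kinetic read; Read-out basis: B score from integrated Fluo4 fluorescence ratio.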
TRPC6 activator: mouse TRPC6 channel activators, primary screen, cell-based, HEK293, membrane potential dye; HEK293-TRPC6 membrane potential dye fluorescence; active compounds read high; B-score at 10 µM; AID 2550, 2010; 310,000 compounds, 0.13% hits; Short transient receptor potential channel 6 (Mus musculus), Q61143;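 active = B-score of the integrated fluorescence ratio above library mean plus 3 SD, and starting fluorescence ratio within library mean plus 5 SD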;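 also: higher score means more depolarization so channel activation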
Hits are given with their value; n = inactive; x = not tested or not shown.

SMILES	TRPC4 agonist	TRPC6 inh	FID counter	TRPC4 PAM	TRPC4 block	TRPC6 activator
COCCNC(=O)CN1C(=O)CN=C(c2ccccc2)c2ccccc21	n	n	n	n	n	n
O=[N+]([O-])c1ccc(N2CCNCC2)cc1N1CCCCCC1	n	n	n	18	n	n
COc1nc2ccccc2c(=O)n1-c1ccc(Cl)cc1	n	n	n	11	n	n
O=[N+]([O-])c1ccc(N2CCNCC2)c2ncccc12	69	-5.5	n	24	n	n
Fc1ccc(CNCCc2c[nH]c3ccccc23)cc1	n	n	n	n	n	n
CNc1cc(N2CCNCC2)ccc1[N+](=O)[O-]	n	n	n	13	n	n
Nc1cc(N2CCNCC2)ccc1[N+](=O)[O-]	77	n	n	26	n	n
CN1CCN(c2ccc([N+](=O)[O-])c3cccnc23)CC1	64	n	n	18	n	n
COC(=O)C(O)(c1ccc(NC(=S)NC(=O)c2ccc(Cl)cc2Cl)cc1)C(F)(F)F (stereo not drawn)	n	n	n	n	n	n
CN1CCN(c2ccc([N+](=O)[O-])c(N3CCCCC3)c2)CC1	n	n	n	n	n	n
COC(=O)C(O)(c1ccc(NC(=S)NC(=O)c2ccc(Cl)cc2Cl)c(C)c1)C(F)(F)F (stereo not drawn)	n	n	n	32	n	n
O=c1c2ccccc2nc(-c2cccs2)n1-c1ccccc1	n	n	n	n	n	n
O=[N+]([O-])c1ccc(N2CCNCC2)cc1Sc1ccccn1	n	n	n	n	n	n
CC/C(=N\Nc1ccccc1)c1c(O)n(C)c(=O)n(C)c1=O	n	n	n	13	-6	n
CCOc1cc(CNCCc2c[nH]c3ccccc23)cc(Cl)c1OCC	46	n	n	n	n	n
CCOc1c(Cl)cc(CNCCc2c[nH]c3ccccc23)cc1OC	53	n	n	n	n	n
O=C(c1cccc2ccccc12)C1CCCN(Cc2ccon2)C1 (stereo not drawn)	n	n	n	n	n	n
COc1cc(N2C(=O)CC(=O)NC2=O)cc(OC)c1OC	n	n	n	n	n	n
CSc1ccc(C(=O)C2CCCN(CCCn3cccn3)C2)cc1 (stereo not drawn)	83	n	n	n	n	n
O=[N+]([O-])c1ccc(N2CCNCC2)cc1NCc1ccco1	n	n	n	n	n	n
Cc1cc(C(=O)N2CCC3(CC2)OCCO3)no1	n	n	n	n	n	n
Fc1ccccc1CNCCc1c[nH]c2ccccc12	n	n	n	n	n	n
CCOC(=O)C(O)(c1ccc(NC(=S)NC(=O)c2ccc(Cl)cc2Cl)cc1)C(F)(F)F (stereo not drawn)	n	n	n	13	n	n
CC(C)c1ccc(NC(=O)CCNC(=O)N2C[C@H]3C[C@@H](C2)c2cccc(=O)n2C3)cc1	n	n	n	n	n	n
CCOC(=O)C(O)(c1ccc(NC(=S)NC(=O)c2ccc(Cl)cc2Cl)c(C)c1)C(F)(F)F (stereo not drawn)	n	n	n	16	n	n
SMILES	TRPC4 agonist	TRPC6 inh	FID counter	TRPC4 PAM	TRPC4 block	TRPC6 activator
Clc1cccc(N2CCNCC2)c1	n	n	x	n	n	n
CN1CCN(c2ccc([N+](=O)[O-])c(N)c2)CC1	n	n	n	10	n	n
NC(N)=N/N=C/c1cn(-c2ccccc2)nc1-c1cccs1	97	n	n	n	n	n
O=C(c1cccc2ccccc12)C1CCCN(C2CCC2)C1 (stereo not drawn)	n	n	n	10	n	n
COc1nc2ccccc2c(=O)n1-c1ccc(C)cc1	n	n	n	n	n	n
C[C@]12CC(=O)CC1CCC1C2CC[C@@]2(C)C1CC[C@@H]2O (stereo partly drawn)	n	n	n	n	n	n
COc1ccc(CNCCc2ccc3c(c2)OCO3)cc1Br	107	n	n	n	n	n

Screens (PubChem BioAssay)
